Reference: ChEMBL document CHEMBL3244146, “Pyranenamines: a new series of antiallergic compounds” (1979)

Key:
Rattus norvegicus [1] = test: Antiallergic activity in iv dosed rat assessed as inhibition of egg albumin-induced passive cutaneous anaphylaxis treated for 30 secs followed by egg albumin-challenge measured after 30 mins; assay type: functional; conditions: 0.5 h, read-out: ID50 (the source's name)
[2] = Antiallergic activity in passively sensitized rhesus monkey lungs assessed as inhibition of antigen-induced histamine release at 1 x 10^-5 M by fluorometric analysis relative to control; assay type: functional, Macaca mulatta, Lung
How it was run: (§1)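 Passively sensitized fragmented lung from a young adult male rhesus monkey, challenged with IgE-antihuman IgE; histamine release measured fluorometrically and SRS-A estimated by guinea pig ileum bioassay; inhibition relative to control; replicates given as number of separate lung preparations.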

[3] = Antiallergic activity in passively sensitized rhesus monkey lungs assessed as inhibition of antigen-induced slow reacting substance of anaphylaxis release at 1 x 10^-6 M relative to control; assay type: functional, Macaca mulatta, Lung; how it was run: as §1
[4] = Antiallergic activity in passively sensitized rhesus monkey lungs assessed as inhibition of antigen-induced histamine release at 1 x 10^-6 M by fluorometric analysis relative to control; assay type: functional, Macaca mulatta, Lung; how it was run: as §1
[5] = Antiallergic activity in passively sensitized rhesus monkey lungs assessed as inhibition of antigen-induced histamine release at 1 x 10^-4 M by fluorometric analysis relative to control; assay type: functional, Macaca mulatta, Lung; how it was run: as §1
Rattus norvegicus [6] = test: Antiallergic activity in po dosed rat assessed as inhibition of egg albumin-induced passive cutaneous anaphylaxis treated for 15 mins followed by egg albumin-challenge measured after 30 mins; assay type: functional; conditions: read-out: ID50 (the source's name)
How it was run: (§2)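 Oral PCA in rats: intradermal antiserum at four back sites (dose giving ~12×12 mm wheal), compound po 48 h later, 15 min before iv challenge with 0.5 mL saline containing 5 mg Evans blue plus 5 mg egg albumin; skin bluing read 30 min after challenge on two axes per wheal; six rats per dose versus ≥6 vehicle controls; percent inhibition from mean wheal size, one-sided t test.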

Rattus norvegicus [7] = test: Ratio of DSCG ID50 to compound ID50 for antiallergic activity in iv dosed rat; assay type: functional
[8] = Antiallergic activity in passively sensitized rhesus monkey lungs assessed as inhibition of antigen-induced slow reacting substance of anaphylaxis release at 1 x 10^-4 M relative to control; assay type: functional, Macaca mulatta, Lung; how it was run: as §1
[9] = Antiallergic activity in passively sensitized rhesus monkey lungs assessed as inhibition of antigen-induced slow reacting substance of anaphylaxis release at 1 x 10^-5 M relative to control; assay type: functional, Macaca mulatta, Lung; how it was run: as §1
Rattus norvegicus [10] = test: Antiallergic activity in rat assessed as inhibition of egg albumin-induced passive cutaneous anaphylaxis at 100 mg/kg, iv treated for 30 secs followed by egg albumin-challenge measured after 30 mins relative to control; assay type: functional; conditions: 0.5 h
Lung [11] = test: Antiallergic activity in passively sensitized albino rat lungs assessed as inhibition of antigen-induced histamine release at 1 x 10^-5 M by fluorometric analysis relative to control; assay type: functional
How it was run: (§3)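 Fragmented lung from adult male Charles River albino rats, passively sensitized, then antigen-challenged with compound present; released histamine measured fluorometrically; inhibition reported relative to control, with replicate count given as number of separate lung preparations.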

Rattus norvegicus [12] = test: Antiallergic activity in rat assessed as inhibition of egg albumin-induced passive cutaneous anaphylaxis at 0.7 mg/kg, iv treated for 30 secs followed by egg albumin-challenge measured after 30 mins relative to control; assay type: functional; conditions: 0.5 h
[13] = Antiallergic activity in passively sensitized rhesus monkey lungs assessed as inhibition of antigen-induced histamine release by fluorometric analysis; assay type: functional, Macaca mulatta, Lung; how it was run: as §1
[14] = Antiallergic activity in passively sensitized rhesus monkey lungs assessed as inhibition of antigen-induced slow reacting substance of anaphylaxis release; assay type: functional, Macaca mulatta, Lung; how it was run: as §1
[15] = Antiallergic activity in passively sensitized rhesus monkey lungs assessed as inhibition of antigen-induced slow reacting substance of anaphylaxis release at 5 x 10^-5 M relative to control; assay type: functional, Macaca mulatta, Lung; how it was run: as §1
[16] = Antiallergic activity in passively sensitized rhesus monkey lungs assessed as inhibition of antigen-induced histamine release at 5 x 10^-5 M by fluorometric analysis relative to control; assay type: functional, Macaca mulatta, Lung; how it was run: as §1
Lung [17] = test: Antiallergic activity in passively sensitized albino rat lungs assessed as inhibition of antigen-induced histamine release at 1 x 10^-6 M by fluorometric analysis relative to control; assay type: functional; how it was run: as §3
Rattus norvegicus [18] = test: Ratio of antiallergic activity in iv dosed rat to antiallergic activity in po dosed rat; assay type: functional
Lung [19] = test: Antiallergic activity in passively sensitized albino rat lungs assessed as inhibition of antigen-induced histamine release at 1 x 10^-8 M by fluorometric analysis relative to control; assay type: functional; how it was run: as §3
Lung [20] = test: Antiallergic activity in passively sensitized albino rat lungs assessed as inhibition of antigen-induced histamine release at 1 x 10^-7 M by fluorometric analysis relative to control; assay type: functional; how it was run: as §3
Rattus norvegicus [21] = test: Antiallergic activity in rat assessed as inhibition of egg albumin-induced passive cutaneous anaphylaxis at 0.25 mg/kg, iv treated for 30 secs followed by egg albumin-challenge measured after 30 mins relative to control; assay type: functional; conditions: 0.5 h
Rattus norvegicus [22] = test: Antiallergic activity in rat assessed as inhibition of egg albumin-induced passive cutaneous anaphylaxis at 25 mg/kg, po treated for 15 mins followed by egg albumin-challenge measured after 30 mins relative to control; assay type: functional; how it was run: as §2
Rattus norvegicus [23] = test: Antiallergic activity in rat assessed as inhibition of egg albumin-induced passive cutaneous anaphylaxis at 3.4 mg/kg, iv treated for 30 secs followed by egg albumin-challenge measured after 30 mins relative to control; assay type: functional; conditions: 0.5 h
Rattus norvegicus [24] = test: Antiallergic activity in rat assessed as inhibition of egg albumin-induced passive cutaneous anaphylaxis at 0.2 mg/kg, iv treated for 30 secs followed by egg albumin-challenge measured after 30 mins relative to control; assay type: functional; conditions: 0.5 h
Lung [25] = test: Antiallergic activity in passively sensitized albino rat lungs assessed as inhibition of antigen-induced histamine release at 1 x 10^-9 M by fluorometric analysis relative to control; assay type: functional; how it was run: as §3
[26] = Antiallergic activity in passively sensitized rhesus monkey lungs assessed as inhibition of antigen-induced slow reacting substance of anaphylaxis release at 5 x 10^-6 M relative to control; assay type: functional, Macaca mulatta, Lung; how it was run: as §1
[27] = Antiallergic activity in passively sensitized rhesus monkey lungs assessed as inhibition of antigen-induced histamine release at 5 x 10^-6 M by fluorometric analysis relative to control; assay type: functional, Macaca mulatta, Lung; how it was run: as §1

SMILES	inhibition (INH) [2]	inhibition (INH) [3]	inhibition (INH) [4]	inhibition (INH) [5]	ED50 (Rattus norvegicus [6])	inhibition (INH) [8]	inhibition (INH) [9]	inhibition (INH) (Lung [11])	inhibition (INH) [15]	inhibition (INH) [16]	inhibition (INH) (Lung [17])	inhibition (INH) (Lung [19])	inhibition (INH) (Lung [20])	inhibition in vivo at 25 mg/kg (Rattus norvegicus [22])	further results
CC(=O)C1=C(O)/C(=C(\C)Nc2cc(NC(=O)C(O)CO)cc(NC(=O)C(O)CO)c2)C(=O)OC1=O (centres undefined)	-20%	-7%	-30%	7%	2.9 mg/kg	7%	-0.5%	–	–	–	–	–	–	–	ED50 (Rattus norvegicus [1]): 0.0009 mg/kg; Ratio (Rattus norvegicus [7]): 1000
CC(=O)C1=C(O)/C(=C(\C)Nc2ccc(N(C)C)cc2)C(=O)OC1=O	–	–	–	–	–	–	–	–	–	–	–	–	–	–	inhibition in vivo at 100 mg/kg (Rattus norvegicus [10]): 11%
CC(=O)C1=C(O)/C(=C(\C)Nc2ccc(O)c(N)c2)C(=O)OC1=O.Cl	22%	-24%	4%	66%	0.8 mg/kg	56%	1%	47%	40%	49%	61%	26%	42%	–	inhibition in vivo at 0.7 mg/kg (Rattus norvegicus [12]): 50%; ID30 [13]: 1.3 ×10⁻⁵ M; ID30 [14]: 3.3 ×10⁻⁵ M; Ratio (Rattus norvegicus [18]): 1
CC(=O)Nc1cccc(N/C(C)=C2\C(=O)OC(=O)C(C(C)=O)=C2O)c1	–	–	–	–	–	–	–	–	–	–	–	–	–	53%	inhibition in vivo at 0.25 mg/kg (Rattus norvegicus [21]): 65%
CC(=O)C1=C(O)/C(=C(\C)Nc2ccc(N)c(O)c2)C(=O)OC1=O	–	–	–	–	–	–	–	–	–	–	–	–	–	40%	inhibition in vivo at 3.4 mg/kg (Rattus norvegicus [23]): 50%
CC(=O)Nc1cc(N/C(C)=C2\C(=O)OC(=O)C(C(C)=O)=C2O)ccc1O	-31%	–	–	–	–	–	5%	86%	33%	25%	76%	53%	88%	50%	inhibition in vivo at 0.2 mg/kg (Rattus norvegicus [24]): 50%; inhibition (INH) (Lung [25]): 43%; inhibition (INH) [26]: -11%; inhibition (INH) [27]: -32%
